Results: ChEMBL document CHEMBL3124928, “Synthesis, antileishmanial activity and docking study of N'-substitutedbenzylidene-2-(6,7-dihydrothieno[3,2-c]pyridin-5(4H)-yl)acetohydrazides” (Bioorg Med Chem Lett, 2014)
Converted amounts (≈) assume the structure as drawn. The source made the active and inactive calls. No cut-off for these calls is given here.

What was measured:
Aspergillus niger = assay: Antifungal activity against Aspergillus niger NCIM 1196 by standard agar method; format: functional
Procedure, shortened: (§1)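 MIC determined by standard agar method, with dimethyl sulfoxide as solvent control.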

Candida albicans = assay: Antifungal activity against Candida albicans NCIM 3471 by standard agar method; format: functional; procedure, shortened: as §1
Bacillus subtilis [1] = assay: Antibacterial activity against Bacillus subtilis NCIM 2063 up to 300 ug/ml by standard agar method; format: functional, organism-based
Pseudomonas aeruginosa [2] = assay: Antibacterial activity against Pseudomonas aeruginosa NCIM 2036 up to 300 ug/ml by standard agar method; format: functional, organism-based
Staphylococcus aureus [3] = assay: Antibacterial activity against Staphylococcus aureus NCIM 2901 by standard agar method; format: functional; procedure, shortened: as §1
Escherichia coli = assay: Antibacterial activity against Escherichia coli NCIM 2256 by standard agar method; format: functional; procedure, shortened: as §1
HeLa = assay: Cytotoxicity against human HeLa cells up to 300 ug/ml after 72 hrs by MTT assay; format: cell-based
Leishmania donovani = assay: Antileishmanial activity against Leishmania donovani NHOM/IN/80/DD8 promastigotes assessed as decrease in parasite growth after 72 hrs by MTT assay; format: functional, organism-based; details: NHOM/IN/80/DD8, 72 h
Procedure, shortened: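 Cultured promastigotes were used, and viability was read by a modified MTT assay, with formazan yield taken as proportional to metabolically active cells. IC50 is the concentration cutting cell growth by 50%, found by graphic interpolation.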

Bacillus subtilis [4] = assay: Antibacterial activity against Bacillus subtilis NCIM 2063 by standard agar method; format: functional; procedure, shortened: as §1
Pseudomonas aeruginosa [5] = assay: Antibacterial activity against Pseudomonas aeruginosa NCIM 2036 by standard agar method; format: functional; procedure, shortened: as §1
Staphylococcus aureus [6] = assay: Antibacterial activity against Staphylococcus aureus NCIM 2901 up to 300 ug/ml by standard agar method; format: functional, organism-based

**Q.** For `COc1cccc(N)c1/C=N/NC(=O)CN1CCc2sccc2C1`, which MIC (Aspergillus niger) is on record?
**A.** 140 µg/mL (≈ 406 µM)

**Q.** And the MIC (Candida albicans)?
**A.** 60 µg/mL (≈ 174 µM)

**Q.** And the Activity (Bacillus subtilis [1])?
**A.** inactive

**Q.** What about the Activity (Pseudomonas aeruginosa [2]) of the same compound?
**A.** inactive

**Q.** What about the MIC (Staphylococcus aureus [3]) of the same compound?
**A.** 275 µg/mL (≈ 798 µM)

**Q.** What about the MIC (Escherichia coli) of the same compound?
**A.** 175 µg/mL (≈ 508 µM)

**Q.** And the Activity (HeLa)?
**A.** Non-toxic

**Q.** And the IC50 (Leishmania donovani)?
**A.** 722 µM

**Q.** `O=C(CN1CCc2sccc2C1)N/N=C/c1ccc(Cl)cc1` was tested. Which MIC (Aspergillus niger) did it give?
**A.** 100 µg/mL (≈ 300 µM)

**Q.** What about the MIC (Candida albicans) of the same compound?
**A.** 100 µg/mL (≈ 300 µM)

**Q.** What about the MIC (Bacillus subtilis [4]) of the same compound?
**A.** 100 µg/mL (≈ 300 µM)

**Q.** And the MIC (Staphylococcus aureus [3])?
**A.** 50 µg/mL (≈ 150 µM)

**Q.** What about the MIC (Pseudomonas aeruginosa [5]) of the same compound?
**A.** 50 µg/mL (≈ 150 µM)

**Q.** What about the MIC (Escherichia coli) of the same compound?
**A.** 25 µg/mL (≈ 74.9 µM)

**Q.** And the Activity (HeLa)?
**A.** Non-toxic

**Q.** And the IC50 (Leishmania donovani)?
**A.** 738 µM

**Q.** `O=C(CN1CCc2sccc2C1)N/N=C/c1ccccc1Cl` was tested. Which MIC (Aspergillus niger) did it give?
**A.** 120 µg/mL (≈ 359 µM)

**Q.** And the MIC (Candida albicans)?
**A.** 60 µg/mL (≈ 180 µM)

**Q.** What about the MIC (Bacillus subtilis [4]) of the same compound?
**A.** 100 µg/mL (≈ 300 µM)

**Q.** What about the MIC (Staphylococcus aureus [3]) of the same compound?
**A.** 100 µg/mL (≈ 300 µM)

**Q.** What about the MIC (Pseudomonas aeruginosa [5]) of the same compound?
**A.** 125 µg/mL (≈ 374 µM)

**Q.** And the MIC (Escherichia coli)?
**A.** 25 µg/mL (≈ 74.9 µM)

**Q.** What about the Activity (HeLa) of the same compound?
**A.** Non-toxic

**Q.** What about the IC50 (Leishmania donovani) of the same compound?
**A.** 296 µM

**Q.** Which IC50 (Leishmania donovani) does the source give for `N=C(N)c1ccc(OCCCCCOc2ccc(C(=N)N)cc2)cc1` [PENTAMIDINE] here?
**A.** 16.1 µM

**Q.** Which results are given for `OC(Cn1cncn1)(Cn1cncn1)c1ccc(F)cc1F` [FLUCONAZOLE]?
**A.** MIC (Aspergillus niger): 10 µg/mL (≈ 32.7 µM); MIC (Candida albicans): 5 µg/mL (≈ 16.3 µM)

**Q.** Which results are given for `COc1ccc(OC)c(/C=N/NC(=O)CN2CCc3sccc3C2)c1`?
**A.** MIC (Aspergillus niger): 150 µg/mL (≈ 417 µM); MIC (Candida albicans): 25 µg/mL (≈ 69.6 µM); MIC (Bacillus subtilis [4]): 100 µg/mL (≈ 278 µM); MIC (Staphylococcus aureus [3]): 75 µg/mL (≈ 209 µM); MIC (Pseudomonas aeruginosa [5]): 250 µg/mL (≈ 696 µM); MIC (Escherichia coli): 125 µg/mL (≈ 348 µM); Activity (HeLa): Non-toxic; IC50 (Leishmania donovani): 689 µM

**Q.** Which MIC (Aspergillus niger) does the source give for `O=C(CN1CCc2sccc2C1)N/N=C/c1c(Cl)cccc1Cl` here?
**A.** 160 µg/mL (≈ 434 µM)

**Q.** And the MIC (Candida albicans)?
**A.** 80 µg/mL (≈ 217 µM)

**Q.** What about the MIC (Bacillus subtilis [4]) of the same compound?
**A.** 250 µg/mL (≈ 679 µM)

**Q.** What about the MIC (Staphylococcus aureus [3]) of the same compound?
**A.** 250 µg/mL (≈ 679 µM)

**Q.** What about the MIC (Pseudomonas aeruginosa [5]) of the same compound?
**A.** 150 µg/mL (≈ 407 µM)

**Q.** What about the MIC (Escherichia coli) of the same compound?
**A.** 50 µg/mL (≈ 136 µM)

**Q.** And the Activity (HeLa)?
**A.** Non-toxic

**Q.** And the IC50 (Leishmania donovani)?
**A.** 645 µM

**Q.** For `N#Cc1ccc(/C=N/NC(=O)CN2CCc3sccc3C2)cc1`, which MIC (Aspergillus niger) is on record?
**A.** 140 µg/mL (≈ 432 µM)

**Q.** And the MIC (Candida albicans)?
**A.** 80 µg/mL (≈ 247 µM)

**Q.** And the Activity (Bacillus subtilis [1])?
**A.** inactive

**Q.** And the MIC (Staphylococcus aureus [3])?
**A.** 250 µg/mL (≈ 771 µM)

**Q.** And the MIC (Pseudomonas aeruginosa [5])?
**A.** 150 µg/mL (≈ 462 µM)

**Q.** What about the MIC (Escherichia coli) of the same compound?
**A.** 100 µg/mL (≈ 308 µM)

**Q.** What about the Activity (HeLa) of the same compound?
**A.** Non-toxic

**Q.** What about the IC50 (Leishmania donovani) of the same compound?
**A.** 694 µM

**Q.** `O=C(CN1CCc2sccc2C1)N/N=C/c1ccc(O)c(O)c1` was tested. Which MIC (Aspergillus niger) did it give?
**A.** 75 µg/mL (≈ 226 µM)

**Q.** And the MIC (Candida albicans)?
**A.** 75 µg/mL (≈ 226 µM)

**Q.** What about the Activity (Bacillus subtilis [1]) of the same compound?
**A.** inactive

**Q.** What about the Activity (Staphylococcus aureus [6]) of the same compound?
**A.** inactive

**Q.** What about the MIC (Pseudomonas aeruginosa [5]) of the same compound?
**A.** 150 µg/mL (≈ 453 µM)

**Q.** And the MIC (Escherichia coli)?
**A.** 50 µg/mL (≈ 151 µM)

**Q.** What about the Activity (HeLa) of the same compound?
**A.** Non-toxic

**Q.** And the IC50 (Leishmania donovani)?
**A.** 672 µM

**Q.** What does the source list for `COc1ccc(/C=N/NC(=O)CN2CCc3sccc3C2)c(OC)c1`?
**A.** MIC (Aspergillus niger): 50 µg/mL (≈ 139 µM); MIC (Candida albicans): 25 µg/mL (≈ 69.6 µM); MIC (Bacillus subtilis [4]): 100 µg/mL (≈ 278 µM); MIC (Staphylococcus aureus [3]): 75 µg/mL (≈ 209 µM); MIC (Pseudomonas aeruginosa [5]): 250 µg/mL (≈ 696 µM); MIC (Escherichia coli): 125 µg/mL (≈ 348 µM); Activity (HeLa): Non-toxic; IC50 (Leishmania donovani): 737 µM

**Q.** `CN(C)c1ccc(/C=N/NC(=O)CN2CCc3sccc3C2)cc1` was tested. Which MIC (Aspergillus niger) did it give?
**A.** 100 µg/mL (≈ 292 µM)

**Q.** What about the MIC (Candida albicans) of the same compound?
**A.** 40 µg/mL (≈ 117 µM)

**Q.** What about the Activity (Bacillus subtilis [1]) of the same compound?
**A.** inactive

**Q.** What about the Activity (Pseudomonas aeruginosa [2]) of the same compound?
**A.** inactive

**Q.** And the MIC (Staphylococcus aureus [3])?
**A.** 100 µg/mL (≈ 292 µM)

**Q.** And the MIC (Escherichia coli)?
**A.** 50 µg/mL (≈ 146 µM)

**Q.** And the Activity (HeLa)?
**A.** Non-toxic

**Q.** What about the IC50 (Leishmania donovani) of the same compound?
**A.** 274 µM

**Q.** Which results are given for `CC1(C)S[C@@H]2[C@H](NC(=O)[C@H](N)c3ccccc3)C(=O)N2[C@H]1C(=O)O` [AMPICILLIN]?
**A.** MIC (Bacillus subtilis [4]): 250 µg/mL (≈ 715 µM); MIC (Staphylococcus aureus [3]): 250 µg/mL (≈ 715 µM); MIC (Pseudomonas aeruginosa [5]): 100 µg/mL (≈ 286 µM); MIC (Escherichia coli): 100 µg/mL (≈ 286 µM)

**Q.** For `O=C(O)c1cn(C2CC2)c2cc(N3CCNCC3)c(F)cc2c1=O` [CIPROFLOXACIN], which MIC (Staphylococcus aureus [3]) is on record?
**A.** 50 µg/mL (≈ 151 µM)

**Q.** And the MIC (Escherichia coli)?
**A.** 25 µg/mL (≈ 75.4 µM)

**Q.** With `Clc1ccc(COC(Cn2ccnc2)c2ccc(Cl)cc2Cl)c(Cl)c1` (stereo unspecified) [MICONAZOLE] as the compound, how does the MIC (Aspergillus niger) read?
**A.** 12.5 µg/mL (≈ 30 µM)

**Q.** And the MIC (Candida albicans)?
**A.** 25 µg/mL (≈ 60.1 µM)

**Q.** What does the source list for `COc1ccc(/C=N/NC(=O)CN2CCc3sccc3C2)cc1OC`?
**A.** MIC (Aspergillus niger): 12.5 µg/mL (≈ 34.8 µM); MIC (Candida albicans): 37.5 µg/mL (≈ 104 µM); MIC (Bacillus subtilis [4]): 150 µg/mL (≈ 417 µM); MIC (Staphylococcus aureus [3]): 150 µg/mL (≈ 417 µM); MIC (Pseudomonas aeruginosa [5]): 200 µg/mL (≈ 556 µM); MIC (Escherichia coli): 150 µg/mL (≈ 417 µM); Activity (HeLa): Non-toxic; IC50 (Leishmania donovani): 619 µM
